# From ChEMBL document CHEMBL1152239, “Development of mitochondria-targeted derivatives of resveratrol” (Bioorg Med Chem Lett, 2008)
# Activity calls are given as the source filed them. The calls are words filed in the database; no cut-off is given here.
# Experiments:
# MEF [1] = assay: Cytotoxicity against slow-growing MEF at 5 uM by tetrazolium salt reduction assay; assay type: cell-based; conditions: mouse
# Procedure, shortened: (§1)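 MTT (tetrazolium salt reduction) read-out after cells grew for 3 days with the compound present, tested at 1 and 5 µM. Cell lines were C-26 mouse colon tumor cells and fast- and slow-growing non-tumoral mouse embryonic fibroblasts. Each measurement was run in quadruplicate and reported as average ± s.d.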
# [2] = Solubility in water; assay type: physicochemical
# MEF [3] = assay: Cytotoxicity against fast-growing MEF at 5 uM by tetrazolium salt reduction assay; assay type: functional, cell-based; conditions: Mus musculus; procedure, shortened: as §1
# [4] = Drug uptake in rat liver mitochondria at 0.5 uM measured by TPP+ sensitive electrode; assay type: ADME; conditions: in vitro
# C26 = assay: Cytotoxicity against mouse C26 cells at 5 uM by tetrazolium salt reduction assay; assay type: functional, cell-based; procedure, shortened: as §1
# HCT-116 = assay: Drug uptake in human HCT116 cells at 10 uM after 25 mins by fluorescence microscopic method; assay type: ADME, cell-based; conditions: hct-116, 25 min
# Procedure, shortened: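 Cultured HCT116 cells were imaged by fluorescence microscopy with excitation at 340 nm, just before compound addition and 25 min after it. Protonophore FCCP was then added and cells were imaged again 10 min later to check that the signal depends on membrane potential.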
Structure (SMILES),Activity (MEF [1]),solubility [2] [µM],Activity (MEF [3]),Activity [4],Activity (C26),Activity (HCT-116)
CC(=O)Oc1cc(/C=C/c2ccc(OCCCC[P+](c3ccccc3)(c3ccccc3)c3ccccc3)cc2)cc(OC(C)=O)c1.[I-],Not Active,97,Active,Active,Active,Active
Oc1cc(O)cc(/C=C/c2ccc(OCCCC[P+](c3ccccc3)(c3ccccc3)c3ccccc3)cc2)c1.[I-],Not Active,31.2,Active,,Active,Active
